Data reported in ChEMBL document CHEMBL4422684, “Identification of novel lysine demethylase 5-selective inhibitors by inhibitor-based fragment merging strategy” (Bioorg Med Chem, 2019).

Molecular target: T1, Lysine-specific demethylase 2A (Homo sapiens, UniProt Q9Y2K7)
T1 sequence (Q9Y2K7 whole entry): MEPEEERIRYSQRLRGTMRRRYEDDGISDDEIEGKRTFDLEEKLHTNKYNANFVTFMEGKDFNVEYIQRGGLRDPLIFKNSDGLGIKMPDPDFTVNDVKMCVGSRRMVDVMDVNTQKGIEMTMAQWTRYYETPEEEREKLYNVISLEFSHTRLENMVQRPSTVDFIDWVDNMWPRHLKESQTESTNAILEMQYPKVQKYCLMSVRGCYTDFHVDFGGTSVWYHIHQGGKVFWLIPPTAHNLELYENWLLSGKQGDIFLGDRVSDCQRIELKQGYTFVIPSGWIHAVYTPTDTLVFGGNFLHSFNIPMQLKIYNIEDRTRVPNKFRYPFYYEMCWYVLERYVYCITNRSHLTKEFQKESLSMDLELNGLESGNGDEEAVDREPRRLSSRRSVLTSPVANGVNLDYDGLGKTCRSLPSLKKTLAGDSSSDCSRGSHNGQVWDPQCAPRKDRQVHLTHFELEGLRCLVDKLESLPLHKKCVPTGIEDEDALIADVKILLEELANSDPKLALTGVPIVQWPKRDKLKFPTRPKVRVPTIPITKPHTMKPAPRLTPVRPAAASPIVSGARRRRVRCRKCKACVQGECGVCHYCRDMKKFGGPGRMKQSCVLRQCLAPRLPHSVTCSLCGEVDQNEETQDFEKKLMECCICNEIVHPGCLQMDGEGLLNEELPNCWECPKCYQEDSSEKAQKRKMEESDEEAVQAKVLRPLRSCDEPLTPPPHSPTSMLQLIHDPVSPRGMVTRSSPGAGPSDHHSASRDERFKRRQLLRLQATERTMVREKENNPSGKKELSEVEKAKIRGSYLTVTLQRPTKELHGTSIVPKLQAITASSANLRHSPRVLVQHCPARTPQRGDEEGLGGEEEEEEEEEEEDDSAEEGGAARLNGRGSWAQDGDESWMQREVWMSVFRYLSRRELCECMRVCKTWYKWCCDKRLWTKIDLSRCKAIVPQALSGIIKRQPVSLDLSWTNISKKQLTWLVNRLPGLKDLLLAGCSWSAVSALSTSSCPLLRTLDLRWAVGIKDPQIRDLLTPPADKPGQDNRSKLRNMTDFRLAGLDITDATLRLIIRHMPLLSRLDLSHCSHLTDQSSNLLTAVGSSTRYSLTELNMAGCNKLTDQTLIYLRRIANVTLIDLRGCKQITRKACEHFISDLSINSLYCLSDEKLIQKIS
Assay: Inhibition of human N-terminal FLAG/Avi-tagged KDM2A (2 to 700 residues) expressed in baculovirus infected Sf9 insect cells using H3(21-44)-K36(Me2)-GK(Biotin)/2-OG as substrate measured after 1 hr by Alphalisa assay
How it was run: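 AlphaLISA demethylase assay in 50 mM HEPES pH 7.5, 0.1% BSA, 0.01% Tween 20 with DMSO. Enzyme and inhibitor combined, then peptide plus 2-OG (50 µM), Fe(II) (5 µM) and ascorbate (100 µM) in the added mix; 1 h at room temperature with shaking.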

An IC50 greater than 50 µM was found for CCCCCCN(C)Cc1ccc(-c2[nH]c3c(C#N)cnn3c(=O)c2C(C)C)cc1 in this work.
